{
  "source": "paper PMC8640676",
  "about": "(Journal of Pesticide Science, 2021)",
  "key": {"[1]": {"experiment": "Toxicokinetics in plasma, mouse 90-day study", "assay_type": "in vivo", "settings": "mouse, plasma, po"}, "[2]": {"experiment": "Toxicokinetics in plasma, dog 90-day study", "assay_type": "in vivo", "settings": "for Cmax: beagle, dog, plasma, po"}, "[3]": {"experiment": "In vitro metabolism study in liver microsomes", "assay_type": "in vitro ADME", "settings": "rat liver microsomes, [14C]epyrifenacil 10 µM"}, "[4]": {"experiment": "In vitro metabolism study in liver microsomes", "assay_type": "in vitro ADME", "settings": "mouse liver microsomes, [14C]epyrifenacil 10 µM"}, "[5]": {"experiment": "In vitro metabolism study in liver microsomes", "assay_type": "in vitro ADME", "settings": "human liver microsomes, [14C]epyrifenacil 10 µM"}, "[6]": {"molecular_target": "T1, protoporphyrinogen oxidase (PPO) (Mus musculus, UniProt P51175)", "T1 sequence (P51175 1-477)": "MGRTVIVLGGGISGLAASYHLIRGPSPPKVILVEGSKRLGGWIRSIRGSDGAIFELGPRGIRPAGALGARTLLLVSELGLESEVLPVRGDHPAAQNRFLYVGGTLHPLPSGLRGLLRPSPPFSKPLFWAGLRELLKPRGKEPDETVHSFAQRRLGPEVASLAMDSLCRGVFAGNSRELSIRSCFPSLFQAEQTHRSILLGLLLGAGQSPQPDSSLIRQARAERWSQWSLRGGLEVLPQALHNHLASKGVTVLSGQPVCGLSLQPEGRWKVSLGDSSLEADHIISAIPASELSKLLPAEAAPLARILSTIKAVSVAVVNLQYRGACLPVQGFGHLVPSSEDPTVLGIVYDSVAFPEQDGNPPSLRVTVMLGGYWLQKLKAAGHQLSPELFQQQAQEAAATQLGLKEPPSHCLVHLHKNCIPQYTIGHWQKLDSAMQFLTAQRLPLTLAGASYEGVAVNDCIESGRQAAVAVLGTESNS", "experiment": "PPO-inhibition assay, mouse liver mitochondrial fraction", "assay_type": "biochemical", "method_in_brief": "(§1)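 Liver mitochondria came from pooled SD rats and humans, or were freshly kit-isolated from Crl:CD1 mice and TOYO beagles. They were used at 0.2 mg protein/mL in 100 mM Tris-HCl pH 7.5 with 0.1% Triton-X, 1 mM EDTA and 40 mM ascorbate, preincubated 10 min at 37°C, then given 0.5 µM protoporphyrinogen IX. PPIX fluorescence (ex 410/em 630 nm) was read for 60 min at 37°C. Heat-killed mitochondria gave the background, and IC50 came from 4-parameter fits over 3 runs.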"}, "[7]": {"molecular_target": "T2, protoporphyrinogen oxidase (PPO) (Rattus norvegicus, UniProt D3ZVN7)", "T2 sequence (D3ZVN7 1-488)": "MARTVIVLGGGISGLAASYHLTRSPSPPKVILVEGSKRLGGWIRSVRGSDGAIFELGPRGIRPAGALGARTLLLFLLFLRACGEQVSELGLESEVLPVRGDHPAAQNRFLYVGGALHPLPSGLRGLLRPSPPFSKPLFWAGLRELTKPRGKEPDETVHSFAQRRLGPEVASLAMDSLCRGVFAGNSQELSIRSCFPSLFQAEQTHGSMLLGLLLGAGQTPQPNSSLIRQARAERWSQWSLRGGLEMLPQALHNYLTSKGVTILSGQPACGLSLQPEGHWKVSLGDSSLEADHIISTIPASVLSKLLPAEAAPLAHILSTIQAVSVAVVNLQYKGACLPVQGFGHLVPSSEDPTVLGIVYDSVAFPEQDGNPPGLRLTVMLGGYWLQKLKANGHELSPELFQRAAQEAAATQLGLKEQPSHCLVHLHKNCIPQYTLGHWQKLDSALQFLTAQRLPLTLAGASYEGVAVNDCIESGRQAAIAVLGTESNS", "experiment": "PPO-inhibition assay, rat liver mitochondrial fraction", "assay_type": "biochemical", "method_in_brief": "as §1"}, "[8]": {"molecular_target": "T3, protoporphyrinogen oxidase (PPO) (Canis lupus familiaris, UniProt A0A8I3Q7Z3)", "T3 sequence (A0A8I3Q7Z3 1-480)": "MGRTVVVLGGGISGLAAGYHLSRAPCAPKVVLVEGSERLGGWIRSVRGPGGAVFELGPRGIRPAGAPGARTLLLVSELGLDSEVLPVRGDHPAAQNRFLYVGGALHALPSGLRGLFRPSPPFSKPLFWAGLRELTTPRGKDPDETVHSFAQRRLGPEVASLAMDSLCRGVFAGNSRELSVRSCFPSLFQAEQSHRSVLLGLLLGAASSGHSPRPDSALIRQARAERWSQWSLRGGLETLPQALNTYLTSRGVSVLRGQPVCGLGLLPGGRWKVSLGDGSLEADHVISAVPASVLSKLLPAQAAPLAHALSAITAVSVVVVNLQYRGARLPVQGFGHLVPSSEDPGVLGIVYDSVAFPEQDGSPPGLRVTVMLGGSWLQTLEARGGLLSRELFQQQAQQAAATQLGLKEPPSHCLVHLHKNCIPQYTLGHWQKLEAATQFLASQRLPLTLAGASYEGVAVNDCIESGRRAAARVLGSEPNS", "experiment": "PPO-inhibition assay, dog liver mitochondrial fraction", "assay_type": "biochemical", "method_in_brief": "as §1"}, "[9]": {"molecular_target": "T4, protoporphyrinogen oxidase (PPO) (Homo sapiens, UniProt P50336)", "T4 sequence (P50336 1-477)": "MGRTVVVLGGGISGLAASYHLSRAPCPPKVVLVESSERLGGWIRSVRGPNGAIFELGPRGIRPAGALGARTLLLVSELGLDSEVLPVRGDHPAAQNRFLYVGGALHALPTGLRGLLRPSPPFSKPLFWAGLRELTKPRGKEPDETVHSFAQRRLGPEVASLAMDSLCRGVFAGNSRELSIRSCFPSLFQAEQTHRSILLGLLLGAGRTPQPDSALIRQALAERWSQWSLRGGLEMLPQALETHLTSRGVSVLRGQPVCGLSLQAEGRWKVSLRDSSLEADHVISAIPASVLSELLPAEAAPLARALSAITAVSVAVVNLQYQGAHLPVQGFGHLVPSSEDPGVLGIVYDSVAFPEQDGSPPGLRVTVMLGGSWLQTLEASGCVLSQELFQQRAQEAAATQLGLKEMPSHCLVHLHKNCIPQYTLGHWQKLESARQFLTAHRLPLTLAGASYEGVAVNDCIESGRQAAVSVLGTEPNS", "experiment": "PPO-inhibition assay, human liver mitochondrial fraction", "assay_type": "biochemical", "method_in_brief": "as §1"}, "[10]": {"test_system": "cryopreserved primary hepatocytes of humans", "experiment": "Hepatocyte uptake assay", "assay_type": "in vitro ADME", "settings": "human hepatocytes (both genders), 5 µM, 37°C minus 4°C"}, "[11]": {"settings": "female, Crl:CD1(ICR), 4.1 mg/kg bw/day"}},
  "data": [
    {"smiles": "Cn1c(C(F)(F)F)cc(=O)n(-c2cc(Oc3cccnc3OCC(=O)O)c(Cl)cc2F)c1=O", "note": "[S-3100-CA, (3-{2-chloro-4-fluoro-5-[1,2,3,6-tetrahydro-3-methyl-2,6-dioxo-4-(trifluoromethyl)pyrimidin-1-yl]phenoxy}pyridin-2-yloxy)acetic acid]", "values": [
      {"measurement": "AUC(0-t)", "setting": "[1]; [11]", "result": 2240, "unit": "ng·h/mL"},
      {"measurement": "Cmax", "setting": "[1]; [11]", "result": 135, "unit": "ng/mL"},
      {"measurement": "AUC(0-t)", "setting": "[1]; female, 5 ppm in diet", "result": 403, "unit": "ng·h/mL"},
      {"measurement": "Cmax", "setting": "[1]; female, 5 ppm in diet", "result": 22.7, "unit": "ng/mL"},
      {"measurement": "AUC(0-t)", "setting": "[1]; female, 25 ppm in diet", "result": 2240, "unit": "ng·h/mL"},
      {"measurement": "Cmax", "setting": "[1]; female, 25 ppm in diet", "result": 135, "unit": "ng/mL"},
      {"measurement": "AUC(0-t)", "setting": "[1]; female, 100 ppm in diet", "result": 14800, "unit": "ng·h/mL"},
      {"measurement": "Cmax", "setting": "[1]; female, 100 ppm in diet", "result": 860, "unit": "ng/mL"},
      {"measurement": "Cmax", "setting": "[1]; male, Crl:CD1(ICR), 0.7 mg/kg bw/day", "result": 12.8, "unit": "ng/mL"},
      {"measurement": "Cmax", "setting": "[1]; male, 5 ppm in diet", "result": 12.8, "unit": "ng/mL"},
      {"measurement": "AUC(0-t)", "setting": "[1]; male, 25 ppm in diet", "result": 4580, "unit": "ng·h/mL"},
      {"measurement": "Cmax", "setting": "[1]; male, 25 ppm in diet", "result": 64.9, "unit": "ng/mL"},
      {"measurement": "AUC(0-t)", "setting": "[1]; male, 100 ppm in diet", "result": 10100, "unit": "ng·h/mL"},
      {"measurement": "Cmax", "setting": "[1]; male, 100 ppm in diet", "result": 550, "unit": "ng/mL"},
      {"measurement": "AUC0–24 of S-3100-CA at NOAEL, fold change vs. corresponding mouse value", "setting": "[2]; female dogs vs female mice", "result": 23, "unit": "fold"},
      {"measurement": "Cmax of S-3100-CA at NOAEL, fold change vs. corresponding mouse value", "setting": "[2]; female dogs vs female mice", "result": 42, "unit": "fold"},
      {"measurement": "Cmax", "setting": "[2]; female, 300 mg/kg bw/day", "result": 5650, "unit": "ng/mL"},
      {"measurement": "Cmax", "setting": "[2]; female, 300 mg/kg/day", "result": 5650, "unit": "ng/mL"},
      {"measurement": "Cmax of S-3100-CA at NOAEL, fold change vs. corresponding mouse value", "setting": "[2]; male dogs vs male mice", "result": 74, "unit": "fold"},
      {"measurement": "Cmax", "setting": "[2]; male, 100 mg/kg bw/day", "result": 947, "unit": "ng/mL"},
      {"measurement": "Cmax", "setting": "[2]; male, 100 mg/kg/day", "result": 947, "unit": "ng/mL"},
      {"measurement": "S-3100-CA detected as major metabolite, share of the applied radioactivity", "setting": "[3]", "result": "no less than 80%"},
      {"measurement": "S-3100-CA detected as major metabolite, share of the applied radioactivity", "setting": "[4]", "result": "no less than 80%"},
      {"measurement": "S-3100-CA detected as major metabolite, share of the applied radioactivity", "setting": "[5]", "result": "no less than 80%"},
      {"measurement": "IC50", "setting": "[6]", "result": "0.9 ± 0.3", "unit": "nM"},
      {"measurement": "IC50", "setting": "[7]", "result": "1.5 ± 0.36", "unit": "nM"},
      {"measurement": "IC50", "setting": "[8]", "result": "11.1 ± 3.12", "unit": "nM"},
      {"measurement": "IC50", "setting": "[9]", "result": "12.5 ± 2.08", "unit": "nM"},
      {"measurement": "Active uptake rate into hepatocytes", "setting": "[10]", "result": 3.83, "unit": "µL/10^6 cells/min"}
    ]}
  ]
}
